Measurements published in ChEMBL document CHEMBL1759861, “Synthesis of 9-substituted derivatives of berberine as anti-HIV agents” (Eur J Med Chem, 2011).

How the values were obtained:
[1] = Therapeutic index, ratio of CC50 for human CEM cells expressing green fluorescent protein to EC50 for Human immunodeficiency virus 1 NL4.3; format: cell-based, CCRF-CEM; details: read-out: TI
Summary of the method: (§1)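 CEM-GFP cells infected with HIV-1 NL4.3 (MOI 0.05) and cultured with samples over a concentration range up to 7 days post infection. p24 antigen capture ELISA on day-7 supernatant. EC50 is the concentration giving 50% inhibition of infected cells. Therapeutic index is CC50 in uninfected cells (MTT, 48 h) divided by EC50.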

[2] = target: Human immunodeficiency virus type 1 reverse transcriptase (Human immunodeficiency virus 1) (UniProt Q72547); assay: Inhibition of Human immunodeficiency virus 1 NL4.3 reverse transcriptase activity at 20 ug/ml
[3] = test system: Human immunodeficiency virus 1; assay: Antiviral activity against 0.05 MOI Human immunodeficiency virus 1 NL4.3 infected in human CEM cells expressing green fluorescent protein assessed as p24 antigen production at 4.32 uM measured 7 days post infection by ELISA; format: functional; details: Human immunodeficiency virus 1, NL4.3, CCRF-CEM, 168 h
Summary of the method: (§2)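 CD4+ T-cell line CEM-GFP infected with HIV-1 NL4.3 at MOI 0.05, monitored by GFP under the microscope. Each sample tested at a single concentration, its highest noncytotoxic concentration, for up to 7 days post infection. Day-7 culture supernatant assayed for virus by p24 antigen capture ELISA; % inhibition of replication reported. AZT positive control.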

[4] = Cytotoxicity against human CEM cells expressing green fluorescent protein after 48 hrs by MTT assay; format: cell-based, CCRF-CEM
Summary of the method: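 Uninfected CEM-GFP cells seeded at 2×10^4 cells/well with samples at several concentrations, untreated and vehicle-treated controls, 48 h. MTT reagent (5 mg/ml stock) added, formazan solubilised, absorbance read at 540 nm. CC50 is the concentration giving 50% cytotoxicity.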

[5] = test system: Human immunodeficiency virus 1; assay: Antiviral activity against 0.05 MOI Human immunodeficiency virus 1 NL4.3 infected in human CEM cells expressing green fluorescent protein assessed as p24 antigen production measured 7 days post infection by ELISA; format: functional, organism-based; details: Human immunodeficiency virus 1, NL4.3, CCRF-CEM, 168 h; summary of the method: as §1
[6] = test system: Human immunodeficiency virus 1; assay: Antiviral activity against 0.05 MOI Human immunodeficiency virus 1 NL4.3 infected in human CEM cells expressing green fluorescent protein assessed as p24 antigen production at 0.29 uM measured 7 days post infection by ELISA; format: functional; details: Human immunodeficiency virus 1, NL4.3, CCRF-CEM, 168 h; summary of the method: as §2
[7] = test system: Human immunodeficiency virus 1; assay: Antiviral activity against 0.05 MOI Human immunodeficiency virus 1 NL4.3 infected in human CEM cells expressing green fluorescent protein assessed as p24 antigen production at 21.65 uM measured 7 days post infection by ELISA; format: functional; details: Human immunodeficiency virus 1, NL4.3, CCRF-CEM, 168 h; summary of the method: as §2
[8] = test system: Human immunodeficiency virus 1; assay: Antiviral activity against 0.05 MOI Human immunodeficiency virus 1 NL4.3 infected in human CEM cells expressing green fluorescent protein assessed as p24 antigen production at 4.69 uM measured 7 days post infection by ELISA; format: functional; details: Human immunodeficiency virus 1, NL4.3, CCRF-CEM, 168 h; summary of the method: as §2
[9] = test system: Human immunodeficiency virus 1; assay: Antiviral activity against 0.05 MOI Human immunodeficiency virus 1 NL4.3 infected in human CEM cells expressing green fluorescent protein assessed as p24 antigen production at 5.31 uM measured 7 days post infection by ELISA; format: functional; details: Human immunodeficiency virus 1, NL4.3, CCRF-CEM, 168 h; summary of the method: as §2
[10] = test system: Human immunodeficiency virus 1; assay: Antiviral activity against 0.05 MOI Human immunodeficiency virus 1 NL4.3 infected in human CEM cells expressing green fluorescent protein assessed as p24 antigen production at 2.10 uM measured 7 days post infection by ELISA; format: functional; details: Human immunodeficiency virus 1, NL4.3, CCRF-CEM, 168 h; summary of the method: as §2
[11] = test system: Human immunodeficiency virus 1; assay: Antiviral activity against 0.05 MOI Human immunodeficiency virus 1 NL4.3 infected in human CEM cells expressing green fluorescent protein assessed as p24 antigen production at 4.88 uM measured 7 days post infection by ELISA; format: functional; details: Human immunodeficiency virus 1, NL4.3, CCRF-CEM, 168 h; summary of the method: as §2
[12] = test system: Human immunodeficiency virus 1; assay: Antiviral activity against 0.05 MOI Human immunodeficiency virus 1 NL4.3 infected in human CEM cells expressing green fluorescent protein assessed as p24 antigen production at 1.03 uM measured 7 days post infection by ELISA; format: functional; details: Human immunodeficiency virus 1, NL4.3, CCRF-CEM, 168 h; summary of the method: as §2
[13] = test system: Human immunodeficiency virus 1; assay: Antiviral activity against 0.05 MOI Human immunodeficiency virus 1 NL4.3 infected in human CEM cells expressing green fluorescent protein assessed as p24 antigen production at 0.02 uM measured 7 days post infection by ELISA; format: functional; details: Human immunodeficiency virus 1, NL4.3, CCRF-CEM, 168 h; summary of the method: as §2
[14] = test system: Human immunodeficiency virus 1; assay: Antiviral activity against 0.05 MOI Human immunodeficiency virus 1 NL4.3 infected in human CEM cells expressing green fluorescent protein assessed as p24 antigen production at 1.05 uM measured 7 days post infection by ELISA; format: functional; details: Human immunodeficiency virus 1, NL4.3, CCRF-CEM, 168 h; summary of the method: as §2
[15] = test system: Human immunodeficiency virus 1; assay: Antiviral activity against 0.05 MOI Human immunodeficiency virus 1 NL4.3 infected in human CEM cells expressing green fluorescent protein assessed as p24 antigen production at 15.52 uM measured 7 days post infection by ELISA; format: functional; details: Human immunodeficiency virus 1, NL4.3, CCRF-CEM, 168 h; summary of the method: as §2
[16] = target: Human immunodeficiency virus type 1 reverse transcriptase (Human immunodeficiency virus 1) (UniProt Q72547); assay: Inhibition of Human immunodeficiency virus 1 NL4.3 reverse transcriptase activity at 200 ug/ml
Summary of the method: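 HIV-1 RT inhibition measured with a colorimetric reverse transcriptase assay kit, following the manufacturer's protocol; nevirapine served as the positive control.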

[17] = test system: Human immunodeficiency virus 1; assay: Antiviral activity against 0.05 MOI Human immunodeficiency virus 1 NL4.3 infected in human CEM cells expressing green fluorescent protein assessed as p24 antigen production at 4.62 uM measured 7 days post infection by ELISA; format: functional; details: Human immunodeficiency virus 1, NL4.3, CCRF-CEM, 168 h; summary of the method: as §2
[18] = test system: Human immunodeficiency virus 1; assay: Antiviral activity against 0.05 MOI Human immunodeficiency virus 1 NL4.3 infected in human CEM cells expressing green fluorescent protein assessed as p24 antigen production at 2.24 uM measured 7 days post infection by ELISA; format: functional; details: Human immunodeficiency virus 1, NL4.3, CCRF-CEM, 168 h; summary of the method: as §2
[19] = test system: Human immunodeficiency virus 1; assay: Antiviral activity against 0.05 MOI Human immunodeficiency virus 1 NL4.3 infected in human CEM cells expressing green fluorescent protein assessed as p24 antigen production at 1.95 uM measured 7 days post infection by ELISA; format: functional; details: Human immunodeficiency virus 1, NL4.3, CCRF-CEM, 168 h; summary of the method: as §2
[20] = test system: Human immunodeficiency virus 1; assay: Antiviral activity against 0.05 MOI Human immunodeficiency virus 1 NL4.3 infected in human CEM cells expressing green fluorescent protein assessed as p24 antigen production at 5.30 uM measured 7 days post infection by ELISA; format: functional; details: Human immunodeficiency virus 1, NL4.3, CCRF-CEM, 168 h; summary of the method: as §2
[21] = test system: Human immunodeficiency virus 1; assay: Antiviral activity against 0.05 MOI Human immunodeficiency virus 1 NL4.3 infected in human CEM cells expressing green fluorescent protein assessed as p24 antigen production at 5 uM measured 7 days post infection by ELISA; format: functional; details: Human immunodeficiency virus 1, NL4.3, CCRF-CEM, 168 h; summary of the method: as §2
[22] = test system: Human immunodeficiency virus 1; assay: Antiviral activity against 0.05 MOI Human immunodeficiency virus 1 NL4.3 infected in human CEM cells expressing green fluorescent protein assessed as p24 antigen production at 18.03 uM measured 7 days post infection by ELISA; format: functional; details: Human immunodeficiency virus 1, NL4.3, CCRF-CEM, 168 h; summary of the method: as §2
[23] = test system: Human immunodeficiency virus 1; assay: Antiviral activity against 0.05 MOI Human immunodeficiency virus 1 NL4.3 infected in human CEM cells expressing green fluorescent protein assessed as p24 antigen production at 9.77 uM measured 7 days post infection by ELISA; format: functional; details: Human immunodeficiency virus 1, NL4.3, CCRF-CEM, 168 h; summary of the method: as §2

## COc1ccc2cc3[n+](cc2c1OC(=O)c1ccc(F)cc1F)CCc1cc2c(cc1-3)OCO2
[1]
  selectivity ratio: 60.1
[2]
  inhibition: 99%
[3]
  inhibition at 4.32 µM: 71.7%
[4]
  CC50 at 48 h: 57100 nM
[5]
  EC50: 950 nM

## COc1ccc2cc3[n+](cc2c1OC)CCc1cc2c(cc1-3)OCO2 [BERBERINE CHLORIDE]
[1]
  selectivity ratio: 16.1
[2]
  inhibition: 94%
[6]
  inhibition at 0.29 µM: 66%
[4]
  CC50 at 48 h: 2090 nM
[5]
  EC50: 130 nM

## COc1ccc2cc3[n+](cc2c1OC(=O)c1ccc(F)c(F)c1)CCc1cc2c(cc1-3)OCO2
[7]
  inhibition at 21.65 µM: 0%

## COc1ccc2cc3[n+](cc2c1OC(=O)c1ccccc1)CCc1cc2c(cc1-3)OCO2
[8]
  inhibition at 4.69 µM: 37.2%

## COc1ccc2cc3[n+](cc2c1OC(=O)c1ccc2c(c1)OCO2)CCc1cc2c(cc1-3)OCO2
[9]
  inhibition at 5.31 µM: 45.6%

## COc1ccc2cc3[n+](cc2c1OC(=O)c1ccc2ccccc2c1)CCc1cc2c(cc1-3)OCO2
[10]
  inhibition at 2.1 µM: 58.8%

## COc1ccc2cc3[n+](cc2c1OC(=O)c1ccc(F)cc1C(F)(F)F)CCc1cc2c(cc1-3)OCO2
[11]
  inhibition at 4.88 µM: 0%

## COc1ccc2cc3[n+](cc2c1OC(=O)C12CC4CC(CC(C4)C1)C2)CCc1cc2c(cc1-3)OCO2
[12]
  inhibition at 1.03 µM: 64.2%

## COc1ccc(C(=O)Oc2c(OC)ccc3cc4[n+](cc23)CCc2cc3c(cc2-4)OCO3)cc1
[13]
  inhibition at 0.02 µM: 44.3%

## COc1ccc2cc3[n+](cc2c1OC(=O)c1cccc2ccccc12)CCc1cc2c(cc1-3)OCO2
[14]
  inhibition at 1.05 µM: 0%

## COc1ccc2cc3[n+](cc2c1O)CCc1cc2c(cc1-3)OCO2 [BERBERRUBINE CHLORIDE]
[1]
  selectivity ratio: 60.4
[2]
  inhibition: 99%
[15]
  inhibition at 15.52 µM: 77%
[4]
  CC50 at 48 h: 169000 nM
[5]
  EC50: 2800 nM

## COc1cc2c(cc1OC)[C@@H]1Cc3ccc(OC)c(OC)c3CN1CC2
[16]
  inhibition: 25%

## COc1ccc2cc3[n+](cc2c1OC(=O)c1cccs1)CCc1cc2c(cc1-3)OCO2
[1]
  selectivity ratio: 50.5
[2]
  inhibition: 99%
[4]
  CC50 at 48 h: 91900 nM
[5]
  EC50: 1820 nM
[17]
  inhibition at 4.62 µM: 73.1%

## COc1ccc2cc3[n+](cc2c1OC(=O)Cc1cccs1)CCc1cc2c(cc1-3)OCO2
[18]
  inhibition at 2.24 µM: 0%

## COc1ccc2cc3[n+](cc2c1OC(=O)c1c(F)cccc1C(F)(F)F)CCc1cc2c(cc1-3)OCO2
[19]
  inhibition at 1.95 µM: 0%

## COc1ccc2cc3[n+](cc2c1OC(=O)c1ccc(SC)cc1)CCc1cc2c(cc1-3)OCO2
[20]
  inhibition at 5.3 µM: 0%

## Cc1cn([C@H]2C[C@H](N=[N+]=[N-])[C@@H](CO)O2)c(=O)[nH]c1=O [ZIDOVUDINE]
[5]
  EC50: 1050 nM
[21]
  inhibition at 5 µM: 89.8%

## COc1ccc2cc3[n+](cc2c1OC(=O)c1ccc(F)c(C(F)(F)F)c1)CCc1cc2c(cc1-3)OCO2
[11]
  inhibition at 4.88 µM: 0%

## COc1ccc2cc3[n+](cc2c1OC(=O)c1ccco1)CCc1cc2c(cc1-3)OCO2
[22]
  inhibition at 18.03 µM: 22.6%

## COc1ccc2cc3[n+](cc2c1OC(=O)c1ccc(C(F)(F)F)cc1F)CCc1cc2c(cc1-3)OCO2
[23]
  inhibition at 9.77 µM: 23.4%
